Results as given in paper PMC6299426 (Theranostics, 2018).
Read-outs that look alike come from different tables or passages of the source. Marks after values point to notes of the source that are not given here.

Legend:
[1] = test system: D-amino acid oxidase (DAAO); experiment: D-serine oxidation by pure DAAO in vitro; format: biochemical; details: 89 μM, 15 min at 37 °C; control 13%
[2] = test system: carboxylesterase of the gut microbiota; format: biochemical, SD rats; details: without inhibitor 100%
Procedure, shortened: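 Carboxylesterase inhibitor BNPP (0.3, 0.9 or 3 mM) was added together with test compound (final 1 mg/mL) to pre-incubated pooled SD rat colon-content cultures. Incubation was anaerobic (N2) at 37 °C. Conversion was followed by C18 LC/MSn-IT-TOF.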

[3] = biological target: D-amino acid oxidase (DAAO) (Mus musculus, UniProt P18894); experiment: DAAO activity in mouse brain homogenate; format: biochemical, ICR mice; details: 5 and 10 μg/mL, 30 min at 37 °C
Chain of D-amino acid oxidase (DAAO) (Mus musculus, UniProt P18894) (P18894 whole entry): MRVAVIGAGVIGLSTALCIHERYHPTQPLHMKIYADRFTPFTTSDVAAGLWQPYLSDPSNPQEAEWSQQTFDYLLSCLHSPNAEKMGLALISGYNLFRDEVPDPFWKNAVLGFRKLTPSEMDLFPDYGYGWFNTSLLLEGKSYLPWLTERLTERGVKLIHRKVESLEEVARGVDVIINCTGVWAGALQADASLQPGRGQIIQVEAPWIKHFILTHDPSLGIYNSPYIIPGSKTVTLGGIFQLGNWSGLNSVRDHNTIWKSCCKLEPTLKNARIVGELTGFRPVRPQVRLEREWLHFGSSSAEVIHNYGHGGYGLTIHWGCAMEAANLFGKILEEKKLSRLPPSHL
Procedure, shortened: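 Brains from ten ICR mice, killed by cervical dislocation, were rinsed in saline, blotted, weighed and homogenized in 2 volumes (v/w) saline. Test compounds at final 5 or 10 μg/mL were added and incubated 30 min at 37 °C. DAAO activity was measured by ELISA kit.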

[4] = test system: chronic stress-induced depression model rats; experiment: Sugar preference test in chronic stress-induced depression model; format: in vivo, SD rats; details: 14 mg/kg orally, 14 days
Procedure, shortened: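 SD rats were exposed to multiple alternating stressors for 8 weeks; there were 6 groups of 10, including an unstressed control. Treatment lasted 14 days, and PGF rats stayed on antibiotics throughout. Sugar preference was tested on days 0 and 14. Data are mean ± standard deviation, analysed by two-way ANOVA and t-test.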

[5] = test system: reserpine-induced acute depression model mice; experiment: Tail suspension test in reserpine-induced acute depression model; format: in vivo, ICR mice; details: model group 140.6 ± 13.6 s
[6] = test system: reserpine-induced acute depression model mice; experiment: Body temperature in reserpine-induced acute depression model; format: in vivo, ICR mice; details: 7 days, 4 h after reserpine, model 34.55±0.25
[7] = test system: reserpine-induced acute depression model mice; experiment: Degree of ptosis in reserpine-induced acute depression model; format: in vivo, ICR mice; details: 7 days, 1 h after reserpine, scale 0-4, model 2.7
[8] = test system: reserpine-induced acute depression model mice; experiment: Out-circle rate in reserpine-induced acute depression model; format: in vivo, ICR mice; details: 7 days, in 15 s, model 20.0
[9] = Identification of albiflorin metabolites in vivo; design: species or system ICR mice; details: after albiflorin administration
Procedure, shortened: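 Fecal metabolites were profiled by LC/MSn-IT-TOF. Feces were extracted with methanol (1/10, g/mL) by ultrasound for 30 min and centrifuged 10 min at 21100 ×g; 20 μL of supernatant was injected. Separation used a C18 column (250 × 4.6 mm, 5 μm) with a water/0.5% formic acid–methanol gradient at 0.8 mL/min over 45 min. Brain was sampled 2 h after oral dosing at 14 mg/kg, with analytes quantified by HPLC-MS/MS.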

Cc1cc(C(=O)O)n[nH]1 [AS057278, reference compound]
D-serine in DAAO system (%) [1]: 38%

O=[N+]([O-])c1ccc(OP(=O)(O)Oc2ccc([N+](=O)[O-])cc2)cc1 [BNPP, bis-p-nitrophenyl phosphate]
Albiflorin conversion rate in presence of inhibitor ([2]; BNPP 0.3 mM): 82.7% | Albiflorin conversion rate in presence of inhibitor ([2]; BNPP 0.9 mM): 51.5% | Albiflorin conversion rate in presence of inhibitor ([2]; BNPP 3 mM): 11.3%

O=C(O)c1ccccc1 [benzoic acid, Benzoic acid]
D-serine in DAAO system (%) [1]: 32% | Activity of DAAO in brain homogenate [3]: significantly inhibit | Sugar preference values vs depression group [4]: significantly higher | Immobility time in tail suspension test ([5]; 14 mg/kg for 7 days): 99.5 ± 10.1 s | Body temperature ([6]; 14 mg/kg): 35.23±0.40 ºC | Mean score of ptosis ([7]; 14 mg/kg): 1.7 ^* | Rate of out-circle ([8]; 14 mg/kg): 70.0 ^* % | Where the metabolite was detected in mice [9]: detected in plasma, feces and brain

CNCCC(Oc1ccc(C(F)(F)F)cc1)c1ccccc1 (stereo not shown) [fluoxetine, reference compound]
Immobility time in tail suspension test ([5]; 10 mg/kg for 7 days): 76.0 ± 17.8 s | Body temperature ([6]; 10 mg/kg): 35.31±0.26 ºC | Mean score of ptosis ([7]; 10 mg/kg): 1.4 ^* | Rate of out-circle ([8]; 10 mg/kg): 60.0%

dihydroxylalbiflorin [M2]
Where the metabolite was detected in mice [9]: only detected in the feces

glucuronic acid-conjugated albiflorin [M3]
Where the metabolite was detected in mice [9]: only detected in the feces

hydroxylalbiflorin [M1]
Where the metabolite was detected in mice [9]: only detected in the feces
